Measurements as given in PMC4235008 (Neoplasia (New York, N.Y.), 2014).

Test system: PC3 xenografts
Test: PET imaging of PC3 xenografted Nu/Nu mice
Type: in vivo, mouse
Conditions: 15 MBq injected, 20-minute scan
Outline: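 Male Nu/Nu mice (4–6 weeks old) got s.c. PC3 cells (1 × 10^6 in PBS, shoulders) or LNCaP cells (2.5 × 10^6 in PBS/Matrigel 1:1, hips). Tumors grew ≥4 weeks to ≥5 mm. Under isoflurane, mice received i.v. 3.7–7.4 MBq 64Cu peptide or 15 MBq [18F]-FDG, on a heated bed. Scans ran 20 min on small-animal PET with 3D MLEM reconstruction. ROI activity was expressed per cm³ as % injected dose.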

OC[C@H]1OC(O)[C@H]([18F])[C@@H](O)[C@@H]1O (stereo partly drawn) [[^18F]-FDG, [^18F]-fluoro-2-deoxy-D-glucose]
PC3 tumor [18F]-FDG uptake (PET): faultless
